# Measurements gathered from unrelated publications.
# Medium: plasma
host,route,dose,setting,Cmax,SMILES
male Sprague-Dawley rat,intraperitoneal,5 mg/kg,,12500 ng/mL,Nc1ccn([C@@H]2O[C@H](CO)[C@@H](O)C2(F)F)c(=O)n1
rat,oral,40 mg/kg,,84.4 ng/mL,C=CC(=O)N1CCC[C@@H](n2nc(-c3ccc(Oc4ccccc4)cc3)c3c(N)ncnc32)C1
male rat,oral,10 mg/kg,,966 ng/mL,CCCCC(=O)Nc1ccc(-c2ccc3ncn(CCC)c(=O)c3c2)cn1
male Sprague-Dawley rat,oral,10 mg/kg,single dose,23.4 ng/mL,CONC(=O)c1cccc2c1cc(C)n2-c1nc2c(c(NCc3ccccc3)n1)CCCN2
male Sprague-Dawley rat,oral,10 mg/kg,single dose,468 ng/mL,C[C@H]1Oc2cc(cnc2N)-c2c(nn(C)c2C#N)CN(C)C(=O)c2ccc(F)cc21
female Wistar rat,oral,1 mg/kg,single dose,3360 ng/mL,CC(=O)O[C@@H]1CC[C@@]2(C)[C@@H](CC[C@]3(C)[C@@H]2C(=O)C=C2[C@@H]4[C@@H](C)[C@H](C)CC[C@]4(C)CC[C@]23C)[C@@]1(C)C(=O)O
male Sprague-Dawley rat,intravenous,5 mg/kg,,4120 ng/mL,COc1cc(-c2cc(C(C)=O)n3ccccc23)c(OC)cc1Cn1ccnc1
male Sprague-Dawley rat,oral,36 mg/kg,,333 ng/mL,C1=C/COCc2cc(ccc2OCCN2CCCC2)Nc2nccc(n2)-c2cccc(c2)COC/1
male Sprague-Dawley rat,oral,100 mg/kg,single dose,956 ng/mL,CNC(=O)c1cc(Oc2ccc(NC(=O)Nc3ccc(Cl)c(C(F)(F)F)c3)cc2)ccn1
rat,oral,60 mg/kg,,4 µM,C=CCn1c(=O)c2cnc(Nc3ccc(N4CCN(C)CC4)cc3)nc2n1-c1ccc2c(n1)[C@@](O)(CC)CC2
Sprague-Dawley rat,oral,40 mg/kg,,703 ng/mL,CC[C@@H]([C@H](C)O)n1ncn(-c2ccc(N3CCN(c4ccc(OC[C@@H]5CO[C@@](Cn6cncn6)(c6ccc(F)cc6F)C5)cc4)CC3)cc2)c1=O
male Sprague-Dawley rat,intravenous,2 mg/kg,,1800 ng/mL,COc1nc(-c2cccc(-c3ccccc3)c2C)ccc1CNCCNC(=O)CCCCCCCCCCC(=O)N1CCN(CCNC(=O)c2cc3c(=O)n4cccc(C)c4nc3n(CCc3cccs3)c2=N)CC1
male Sprague-Dawley rat,oral,2 mg/kg,single dose,666 ng/mL,CCOc1c([C@H](C)n2nc(C)c3c(N)ncnc32)cc(Cl)c(F)c1[C@@H]1CNC(=O)C1
male Sprague-Dawley rat,oral,10 mg/kg,,2650 ng/mL,CCN(CC)Cc1ccc2cc(COC(=O)Nc3ccc(C(=O)NO)cc3)ccc2c1
female Sprague-Dawley rat,oral,30 mg/kg,,4.73 ng/mL,COc1ccc(N(Cc2csc(-c3ccccc3)n2)C(=O)CCCCCC(=O)NO)cc1
male Sprague-Dawley rat,intravenous,1 mg/kg,,113 ng/mL,O=C1CCC(N2Cc3cc(C4CCN(Cc5ccccc5)CC4)ccc3C2=O)C(=O)N1 (stereo not shown)
